Assay results from ChEMBL document CHEMBL5058577, “EUbOPEN Chemogenomics Library 2 (Multiplex)” (2022).

System: U2OS
Test: Multiplex assay against U2OS
Type: toxicity, cell-based
Settings: human
Method in brief: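 Compound was added to live cells that had been stained at seeding with Hoechst33342, BioTracker Green Microtubule Cytoskeleton Dye, MitoTracker Red and Annexin V Alexa Fluor 680, and imaging followed on a CQ1 microscope at 37°C and 5% CO2. CellPathfinder machine-learning gating divided cells into Hoechst high-intensity objects or normal cells, normal cells into healthy, pyknosed or fragmented nuclei, and pyknosed cells into mitotic or apoptotic. Tubulin, mitochondrial-mass and membrane-permeability phenotypes are per cents of healthy-nucleus cells.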

[1] = 12 h, 1 µM, compound concentration 1 uM, replicate 1
[2] = 12 h, 1 µM, compound concentration 1 uM, replicate 2
[3] = 12 h, 10 µM, compound concentration 10 uM, replicate 1
[4] = 12 h, 10 µM, compound concentration 10 uM, replicate 2
[5] = 24 h, 1 µM, compound concentration 1 uM, replicate 1
[6] = 24 h, 1 µM, compound concentration 1 uM, replicate 2
[7] = 24 h, 10 µM, compound concentration 10 uM, replicate 1
[8] = 24 h, 10 µM, compound concentration 10 uM, replicate 2
[9] = 48 h, 1 µM, compound concentration 1 uM, replicate 1
[10] = 48 h, 1 µM, compound concentration 1 uM, replicate 2
[11] = 48 h, 10 µM, compound concentration 10 uM, replicate 1
[12] = 48 h, 10 µM, compound concentration 10 uM, replicate 2

SMILES: CCCn1c(=O)c2[nH]c(C3CCCC3)nc2n(CCC)c1=O [1,3-DIPROPYL-8-CYCLOPENTYLXANTHINE [DPCPX]]
- Population Apoptotic (%) [1]: 87%
- Population Fragmented Nuclei (%) [1]: 25%
- Population Healthy Nuclei (%) [1]: 64%
- Population Hoechst High Intensity Objects (%) [1]: 1%
- Population Membrane Permeable-Phenotype (%) [1]: 1%
- Population Mitochondria Different-Phenotype (%) [1]: 3%
- Population Mitotic Cells (%) [1]: 12%
- Population Normal (%) [1]: 98%
- Population Pyknosed Nuclei (%) [1]: 9%
- Population Tubulin-Different-Phenotype (%) [1]: 1%
- Total Cell Count [1]: 250
- Population Apoptotic (%) [2]: 93%
- Population Fragmented Nuclei (%) [2]: 15%
- Population Healthy Nuclei (%) [2]: 72%
- Population Hoechst High Intensity Objects (%) [2]: 0%
- Population Membrane Permeable-Phenotype (%) [2]: 7%
- Population Mitochondria Different-Phenotype (%) [2]: 4%
- Population Mitotic Cells (%) [2]: 6%
- Population Normal (%) [2]: 100%
- Population Pyknosed Nuclei (%) [2]: 12%
- Population Tubulin-Different-Phenotype (%) [2]: 5%
- Total Cell Count [2]: 125
- Population Apoptotic (%) [3]: 68%
- Population Fragmented Nuclei (%) [3]: 30%
- Population Healthy Nuclei (%) [3]: 60%
- Population Hoechst High Intensity Objects (%) [3]: 2%
- Population Membrane Permeable-Phenotype (%) [3]: 5%
- Population Mitochondria Different-Phenotype (%) [3]: 1%
- Population Mitotic Cells (%) [3]: 31%
- Population Normal (%) [3]: 97%
- Population Pyknosed Nuclei (%) [3]: 9%
- Population Tubulin-Different-Phenotype (%) [3]: 3%
- Total Cell Count [3]: 206
- Population Apoptotic (%) [4]: 100%
- Population Fragmented Nuclei (%) [4]: 21%
- Population Healthy Nuclei (%) [4]: 69%
- Population Hoechst High Intensity Objects (%) [4]: 3%
- Population Membrane Permeable-Phenotype (%) [4]: 6%
- Population Mitochondria Different-Phenotype (%) [4]: 9%
- Population Mitotic Cells (%) [4]: 0%
- Population Normal (%) [4]: 96%
- Population Pyknosed Nuclei (%) [4]: 8%
- Total Cell Count [4]: 96
- Population Apoptotic (%) [5]: 83%
- Population Fragmented Nuclei (%) [5]: 24%
- Population Healthy Nuclei (%) [5]: 68%
- Population Hoechst High Intensity Objects (%) [5]: 3%
- Population Membrane Permeable-Phenotype (%) [5]: 5%
- Population Mitochondria Different-Phenotype (%) [5]: 3%
- Population Mitotic Cells (%) [5]: 16%
- Population Normal (%) [5]: 96%
- Population Pyknosed Nuclei (%) [5]: 7%
- Population Tubulin-Different-Phenotype (%) [5]: 4%
- Total Cell Count [5]: 261
- Population Apoptotic (%) [6]: 87%
- Population Fragmented Nuclei (%) [6]: 13%
- Population Healthy Nuclei (%) [6]: 74%
- Population Hoechst High Intensity Objects (%) [6]: 2%
- Population Membrane Permeable-Phenotype (%) [6]: 8%
- Population Mitotic Cells (%) [6]: 12%
- Population Normal (%) [6]: 97%
- Population Pyknosed Nuclei (%) [6]: 11%
- Total Cell Count [6]: 138
- Population Apoptotic (%) [7]: 89%
- Population Fragmented Nuclei (%) [7]: 27%
- Population Healthy Nuclei (%) [7]: 64%
- Population Hoechst High Intensity Objects (%) [7]: 2%
- Population Membrane Permeable-Phenotype (%) [7]: 7%
- Population Mitochondria Different-Phenotype (%) [7]: 0%
- Population Mitotic Cells (%) [7]: 10%
- Population Normal (%) [7]: 97%
- Population Pyknosed Nuclei (%) [7]: 8%
- Population Tubulin-Different-Phenotype (%) [7]: 0%
- Total Cell Count [7]: 234
- Population Apoptotic (%) [8]: 100%
- Population Fragmented Nuclei (%) [8]: 21%
- Population Healthy Nuclei (%) [8]: 71%
- Population Hoechst High Intensity Objects (%) [8]: 4%
- Population Membrane Permeable-Phenotype (%) [8]: 3%
- Population Mitochondria Different-Phenotype (%) [8]: 3%
- Population Mitotic Cells (%) [8]: 0%
- Population Normal (%) [8]: 95%
- Population Pyknosed Nuclei (%) [8]: 6%
- Total Cell Count [8]: 120
- Population Apoptotic (%) [9]: 86%
- Population Fragmented Nuclei (%) [9]: 20%
- Population Healthy Nuclei (%) [9]: 69%
- Population Hoechst High Intensity Objects (%) [9]: 1%
- Population Membrane Permeable-Phenotype (%) [9]: 3%
- Population Mitochondria Different-Phenotype (%) [9]: 1%
- Population Mitotic Cells (%) [9]: 13%
- Population Normal (%) [9]: 98%
- Population Pyknosed Nuclei (%) [9]: 10%
- Population Tubulin-Different-Phenotype (%) [9]: 2%
- Total Cell Count [9]: 364
- Population Apoptotic (%) [10]: 92%
- Population Fragmented Nuclei (%) [10]: 17%
- Population Hoechst High Intensity Objects (%) [10]: 2%
- Population Membrane Permeable-Phenotype (%) [10]: 8%
- Population Mitochondria Different-Phenotype (%) [10]: 4%
- Population Mitotic Cells (%) [10]: 8%
- Population Normal (%) [10]: 97%
- Population Pyknosed Nuclei (%) [10]: 13%
- Population Tubulin-Different-Phenotype (%) [10]: 3%
- Total Cell Count [10]: 196
- Population Apoptotic (%) [11]: 77%
- Population Fragmented Nuclei (%) [11]: 24%
- Population Healthy Nuclei (%) [11]: 62%
- Population Hoechst High Intensity Objects (%) [11]: 2%
- Population Membrane Permeable-Phenotype (%) [11]: 4%
- Population Mitochondria Different-Phenotype (%) [11]: 1%
- Population Mitotic Cells (%) [11]: 22%
- Population Normal (%) [11]: 97%
- Population Pyknosed Nuclei (%) [11]: 12%
- Population Tubulin-Different-Phenotype (%) [11]: 3%
- Total Cell Count [11]: 322
- Population Apoptotic (%) [12]: 100%
- Population Fragmented Nuclei (%) [12]: 19%
- Population Healthy Nuclei (%) [12]: 73%
- Population Hoechst High Intensity Objects (%) [12]: 3%
- Population Membrane Permeable-Phenotype (%) [12]: 5%
- Population Mitochondria Different-Phenotype (%) [12]: 3%
- Population Mitotic Cells (%) [12]: 0%
- Population Normal (%) [12]: 96%
- Population Pyknosed Nuclei (%) [12]: 6%
- Population Tubulin-Different-Phenotype (%) [12]: 0%
- Total Cell Count [12]: 165
